Reference: ChEMBL document CHEMBL4406880, “Design, synthesis, and bioactivity of dihydropyrimidine derivatives as kinesin spindle protein inhibitors” (Bioorg Med Chem, 2019)

What was measured:
Type in all cases: functional
[1] = test system: HCT-15; assay: Growth inhibition of human HCT15 cells assessed as cell viability at 0.1 uM incubated for 48 hrs by sulforhodamine B assay; details: HCT-15, 48 h, read-out: Activity
[2] = test system: SW-620; assay: Growth inhibition of human SW620 cells assessed as cell viability at 100 uM incubated for 48 hrs by sulforhodamine B assay; details: SW-620, 48 h, read-out: Activity
[3] = test system: NCI-H522; assay: Growth inhibition of human NCI-H522 cells assessed as cell viability at 100 uM incubated for 48 hrs by sulforhodamine B assay; details: NCI-H522, 48 h, read-out: Activity
[4] = test system: A549; assay: Growth inhibition of human A549/ATCC cells assessed as cell viability at 100 uM incubated for 48 hrs by sulforhodamine B assay; details: A549, 48 h, read-out: Activity
How it was run: (§1)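 NCI-60 five-dose mode: five tenfold dilutions (0.01, 0.1, 1, 10, 100 µM) are applied for 48 h to cells in RPMI 1640 with 5% FBS at 37 °C. Endpoint is TCA fixation with sulforhodamine B read at 515 nm. % growth comes from the 0 h and control absorbances. GI50 is the concentration giving a 50% reduction in net cell growth.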

[5] = test system: HT-29; assay: Growth inhibition of human HT-29 cells incubated for 48 hrs by sulforhodamine B assay; details: HT-29, 48 h
How it was run: (§2)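 NCI-60 five-dose SRB assay in RPMI 1640 with 5% FBS, 37 °C, 5% CO2. Compound given at five tenfold dilutions, 0.01–100 µM, for 48 h. Adherent cells fixed with TCA, suspension cells with 16% final TCA. Bound SRB read at 515 nm and growth calculated against time-zero and untreated controls. GI50 taken from dose–response curves as the concentration giving a 50% decrease in net cell growth.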

[6] = test system: SK-MEL-28; assay: Growth inhibition of human SK-MEL-28 cells assessed as cell viability at 100 uM incubated for 48 hrs by sulforhodamine B assay; details: SK-MEL-28, 48 h, read-out: Activity
[7] = test system: K562; assay: Growth inhibition of human K562 cells assessed as cell viability at 1 uM incubated for 48 hrs by sulforhodamine B assay; details: K562, 48 h, read-out: Activity
[8] = test system: HOP-62; assay: Growth inhibition of human HOP62 cells incubated for 48 hrs by sulforhodamine B assay; details: HOP-62, 48 h; how it was run: as §2
[9] = test system: PC-3; assay: Growth inhibition of human PC3 cells assessed as cell viability at 100 uM incubated for 48 hrs by sulforhodamine B assay; details: PC-3, 48 h, read-out: Activity
[10] = test system: ACHN; assay: Growth inhibition of human ACHN cells incubated for 48 hrs by sulforhodamine B assay; how it was run: as §1
[11] = test system: MOLT-4; assay: Growth inhibition of human MOLT4 cells incubated for 48 hrs by sulforhodamine B assay; details: MOLT-4, 48 h; how it was run: as §2
[12] = test system: T47D; assay: Growth inhibition of human T47D cells assessed as cell viability at 1 uM incubated for 48 hrs by sulforhodamine B assay; details: read-out: Activity
[13] = test system: MDA-MB-231; assay: Growth inhibition of human MDA-MB-231 cells assessed as cell viability at 100 uM incubated for 48 hrs by sulforhodamine B assay; details: MDA-MB-231, 48 h, read-out: Activity
[14] = test system: UACC-257; assay: Growth inhibition of human UACC257 cells incubated for 48 hrs by sulforhodamine B assay; details: UACC-257, 48 h
How it was run: (§3)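 NCI-60 five-dose SRB assay. Cells were exposed for 48 h to tenfold dilutions of 0.01, 0.1, 1, 10 and 100 µM, in RPMI 1640 with 5% FBS. Plates fixed with TCA at the time of drug addition served as the time-zero reference. GI50 is the concentration giving a 50% reduction in net growth. TGI is total growth inhibition. LC50 is a net 50% loss of the initial cells.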

[15] = test system: SN12C; assay: Growth inhibition of human SN12C cells assessed as cell viability at 0.1 uM incubated for 48 hrs by sulforhodamine B assay; details: read-out: Activity
[16] = test system: SNB-75; assay: Induction of apoptosis in human SNB75 cells assessed as necrosis at 2 uM incubated for 24 hrs by annexin V FITC and propidium iodide based flow cytometry (reference value: 0.44 %)
[17] = test system: SNB-75; assay: Growth inhibition of human SNB75 cells assessed as cell viability at 0.1 uM incubated for 48 hrs by sulforhodamine B assay; details: SNB-75, 48 h, read-out: Activity
[18] = test system: UO-31; assay: Growth inhibition of human UO31 cells assessed as cell viability at 0.1 uM incubated for 48 hrs by sulforhodamine B assay; details: UO-31, 48 h, read-out: Activity
[19] = test system: SK-MEL-2; assay: Growth inhibition of human SK-MEL-2 cells incubated for 48 hrs by sulforhodamine B assay; details: SK-MEL-2, 48 h; how it was run: as §3
[20] = test system: Malme-3M; assay: Growth inhibition of human MALME-3M cells assessed as cell viability at 100 uM incubated for 48 hrs by sulforhodamine B assay; details: read-out: Activity
[21] = test system: NCI-H226; assay: Growth inhibition of human NCI-H226 cells assessed as cell viability at 0.1 uM incubated for 48 hrs by sulforhodamine B assay; details: NCI-H226, 48 h, read-out: Activity
[22] = test system: NCI-H23; assay: Growth inhibition of human NCI-H23 cells incubated for 48 hrs by sulforhodamine B assay; details: NCI-H23, 48 h; how it was run: as §2
[23] = test system: U-251; assay: Growth inhibition of human U251 cells assessed as cell viability at 0.001 uM incubated for 48 hrs by sulforhodamine B assay relative to control; details: U-251, 48 h, read-out: Activity
[24] = test system: NCI-H226; assay: Growth inhibition of human NCI-H226 cells assessed as cell viability at 0.001 uM incubated for 48 hrs by sulforhodamine B assay relative to control; details: NCI-H226, 48 h, read-out: Activity
[25] = read-out: LC50 (the source's name)
[26] = read-out: pLC50 (the source's name) (converted)

Which viability at 0.1 µM [1] does the source give for `CC1=C(C(=O)OCc2ccccc2)C(c2ccc3c(c2)OCO3)n2c(nc3ccccc32)N1` (racemic) here?
Its viability at 0.1 µM is 84%.

And the viability at 100 µM [2]?
The viability at 100 µM was 6%.

And the viability at 100 µM [3]?
Its viability at 100 µM is -8%.

What about the viability at 100 µM [4] of the same molecule?
The viability at 100 µM was 10%.

What about the GI50 ([5]; read-out: GI50) of the same molecule?
The GI50 was 0.34 µM.

What about the LC50 (50% net cell kill) ([5]; read-out: LC50) of the same molecule?
The LC50 (50% net cell kill) was over 100 µM.

And the TGI ([5]; read-out: TGI)?
Its TGI is over 100 µM.

What about the GI50 ([5]; read-out: pGI50 (converted)) of the same molecule?
Its GI50 is 0.347 µM.

What about the LC50 (50% net cell kill) ([5]; read-out: pLC50 (converted)) of the same molecule?
The LC50 (50% net cell kill) was over 100 µM.

And the TGI ([5]; read-out: pTGI)?
Its TGI is over 100 µM.

And the viability at 100 µM [6]?
Its viability at 100 µM is 60%.

What about the viability at 1 µM [7] of the same molecule?
Its viability at 1 µM is 23%.

What about the GI50 ([8]; read-out: GI50) of the same molecule?
Its GI50 is 0.78 µM.

What about the CC50 [8, 25] of the same molecule?
The CC50 was over 100 µM.

And the TGI ([8]; read-out: TGI)?
The TGI was over 100 µM.

What about the GI50 ([8]; read-out: pGI50 (converted)) of the same molecule?
Its GI50 is 0.776 µM.

And the CC50 [8, 26]?
The CC50 was over 100 µM.

And the TGI ([8]; read-out: pTGI)?
The TGI was over 100 µM.

What about the viability at 100 µM [9] of the same molecule?
Its viability at 100 µM is 45%.

What about the GI50 ([10]; read-out: GI50) of the same molecule?
Its GI50 is 0.69 µM.

What about the CC50 [10, 25] of the same molecule?
The CC50 was over 100 µM.

And the TGI ([10]; read-out: TGI)?
Its TGI is over 100 µM.

What about the GI50 ([10]; read-out: pGI50 (converted)) of the same molecule?
The GI50 was 0.692 µM.

And the CC50 [10, 26]?
Its CC50 is over 100 µM.

What about the TGI ([10]; read-out: pTGI) of the same molecule?
The TGI was over 100 µM.

What about the GI50 ([11]; read-out: GI50) of the same molecule?
The GI50 was 0.75 µM.

What about the CC50 [11, 25] of the same molecule?
The CC50 was over 100 µM.

And the TGI ([11]; read-out: TGI)?
Its TGI is over 100 µM.

And the GI50 ([11]; read-out: pGI50 (converted))?
Its GI50 is 0.759 µM.

And the CC50 [11, 26]?
The CC50 was over 100 µM.

And the TGI ([11]; read-out: pTGI)?
Its TGI is over 100 µM.

What about the viability at 1 µM [12] of the same molecule?
Its viability at 1 µM is 30%.

What about the viability at 100 µM [13] of the same molecule?
The viability at 100 µM was 49%.

What about the GI50 ([14]; read-out: GI50) of the same molecule?
Its GI50 is 0.98 µM.

What about the LC50 (concentration killing 50% of the initial cells) ([14]; read-out: LC50) of the same molecule?
Its LC50 (concentration killing 50% of the initial cells) is over 100 µM.

What about the TGI ([14]; read-out: TGI) of the same molecule?
Its TGI is over 100 µM.

And the GI50 ([14]; read-out: pGI50 (converted))?
The GI50 was 0.977 µM.

What about the LC50 (concentration killing 50% of the initial cells) ([14]; read-out: pLC50 (converted)) of the same molecule?
Its LC50 (concentration killing 50% of the initial cells) is over 100 µM.

What about the TGI ([14]; read-out: pTGI) of the same molecule?
Its TGI is over 100 µM.

What about the viability at 0.1 µM [15] of the same molecule?
The viability at 0.1 µM was 95%.

What about the Activity [16] of the same molecule?
Its Activity is 2.05%.

And the viability at 0.1 µM [17]?
The viability at 0.1 µM was 79%.

And the viability at 0.1 µM [18]?
The viability at 0.1 µM was 93%.

And the GI50 ([19]; read-out: GI50)?
The GI50 was 1.29 µM.

What about the LC50 ([19]; read-out: LC50) of the same molecule?
The LC50 was over 100 µM.

What about the TGI ([19]; read-out: TGI) of the same molecule?
Its TGI is over 100 µM.

What about the GI50 ([19]; read-out: pGI50 (converted)) of the same molecule?
The GI50 was 1.29 µM.

And the LC50 ([19]; read-out: pLC50 (converted))?
The LC50 was over 100 µM.

And the TGI ([19]; read-out: pTGI)?
The TGI was over 100 µM.

And the viability at 100 µM [20]?
Its viability at 100 µM is 20%.

What about the viability at 0.1 µM [21] of the same molecule?
Its viability at 0.1 µM is 97%.

And the GI50 ([22]; read-out: GI50)?
Its GI50 is 31.8 µM.

And the LC50 ([22]; read-out: LC50)?
Its LC50 is over 100 µM.

What about the TGI ([22]; read-out: TGI) of the same molecule?
Its TGI is over 100 µM.

And the GI50 ([22]; read-out: pGI50 (converted))?
The GI50 was 31.6 µM.

And the LC50 ([22]; read-out: pLC50 (converted))?
Its LC50 is over 100 µM.

And the TGI ([22]; read-out: pTGI)?
The TGI was over 100 µM.

What about the viability at 0.001 µM [23] of the same molecule?
Its viability at 0.001 µM is 94%.

And the viability at 0.001 µM [24]?
Its viability at 0.001 µM is 93%.
